From ChEMBL document CHEMBL4346672, “Antimicrobial and KPC/AmpC inhibitory activity of functionalized benzosiloxaboroles” (Eur J Med Chem, 2019)
In brackets after ≈: the same amount, converted by molar mass. Activity calls are given as the source filed them. No cut-off for these calls is given here.

Key:
Serratia marcescens = assay: Antibacterial activity against Serratia marcescens ATCC 13880 measured after 18 hrs by CLSI broth dilution method; assay type: functional; settings: ATCC 13880, 18 h
Outline: (§1)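 Broth MIC in Mueller-Hinton II broth following CLSI, compounds dissolved in DMSO. Strains subcultured twice on tryptic soy agar before testing. Growth read after 35 °C, 18 h.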

[1] = test system: Bordetella bronchiseptica; assay: Antibacterial activity against Bordetella bronchiseptica ATCC 4617 measured after 18 hrs by CLSI broth dilution method; assay type: functional; settings: ATCC 4617, 18 h; outline: as §1
Acinetobacter baumannii [2] = assay: Antibacterial activity against Acinetobacter baumannii ATCC 19606 assessed as diameter of zone inhibition measured after 18 hrs by CLSI disc diffusion method; assay type: functional
Outline: (§2)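 Disc diffusion on Mueller-Hinton II agar. Compounds dissolved in DMSO. Strains stored at -80 °C and subcultured twice on tryptic soy agar before testing. Inhibition zones read after 35 °C, 18 h.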

Burkholderia cepacia [3] = assay: Antibacterial activity against Burkholderia cepacia ATCC 25416 assessed as diameter of zone inhibition measured after 18 hrs by CLSI disc diffusion method; assay type: functional; outline: as §2
Enterococcus faecalis [4] = assay: Antibacterial activity against Enterococcus faecalis ATCC 29212 measured after 18 hrs by CLSI broth dilution method; assay type: functional; settings: ATCC 29212, 18 h; outline: as §1
Proteus mirabilis [5] = assay: Antibacterial activity against Proteus mirabilis ATCC 12453 measured after 18 hrs by CLSI broth dilution method; assay type: functional; settings: ATCC 12453, 18 h; outline: as §1
Enterobacter cloacae [6] = assay: Antibacterial activity against Enterobacter cloacae DSM 6234 assessed as diameter of zone inhibition measured after 18 hrs by CLSI disc diffusion method; assay type: functional; outline: as §2
Pseudomonas aeruginosa [7] = assay: Antibacterial activity against Pseudomonas aeruginosa ATCC 27853 measured after 18 hrs by CLSI broth dilution method; assay type: functional; settings: ATCC 27853, 18 h; outline: as §1
Klebsiella pneumoniae [8] = assay: microbe, parasite or virus in culture; settings: ATCC 13883, 18 h
Enterobacter cloacae [9] = assay: microbe, parasite or virus in culture; settings: DSM 6234, 18 h
Enterococcus faecium [10] = assay: Antibacterial activity against Enterococcus faecium ATCC 6057 measured after 18 hrs by CLSI broth dilution method; assay type: functional; settings: ATCC 6057, 18 h; outline: as §1
[11] = test system: Bordetella bronchiseptica; assay: Bactericidal activity against Bordetella bronchiseptica ATCC 4617 measured after 18 hrs by CLSI broth dilution method; assay type: functional; settings: ATCC 4617, 18 h
Outline: (§3)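 Strains stored at -80 °C and subcultured twice on tryptic soy agar before testing. Compounds dissolved in DMSO. […] MBC then determined per CLSI recommendations.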

Enterococcus faecium [12] = assay: Bactericidal activity against Enterococcus faecium ATCC 6057 measured after 18 hrs by CLSI broth dilution method; assay type: functional; settings: ATCC 6057, 18 h; outline: as §3
Enterobacter cloacae [13] = assay: Antibacterial activity against Enterobacter cloacae DSM 6234 measured after 18 hrs by CLSI broth dilution method; assay type: functional; settings: DSM 6234, 18 h; outline: as §1
Acinetobacter baumannii [14] = assay: microbe, parasite or virus in culture; settings: ATCC 19606, 18 h
Escherichia coli [15] = assay: microbe, parasite or virus in culture; settings: ATCC 25922, 18 h
[16] = test system: Staphylococcus epidermidis; assay: Antibacterial activity against Staphylococcus epidermidis ATCC 12228 measured after 18 hrs by CLSI broth dilution method; assay type: functional; settings: ATCC 12228, 18 h; outline: as §1
[17] = test system: Staphylococcus epidermidis; assay: microbe, parasite or virus in culture; settings: ATCC 12228, 18 h, read-out: DIZ
Pseudomonas aeruginosa [18] = assay: Antibacterial activity against Pseudomonas aeruginosa ATCC 27853 assessed as diameter of zone inhibition measured after 18 hrs by CLSI disc diffusion method; assay type: functional, organism-based; outline: as §2
Burkholderia cepacia [19] = assay: Antibacterial activity against Burkholderia cepacia ATCC 25416 measured after 18 hrs by CLSI broth dilution method; assay type: functional; settings: ATCC 25416, 18 h; outline: as §1
Burkholderia cepacia [20] = assay: Bactericidal activity against Burkholderia cepacia ATCC 25416 measured after 18 hrs by CLSI broth dilution method; assay type: functional; settings: ATCC 25416, 18 h; outline: as §3
[21] = test system: Staphylococcus epidermidis; assay: Bactericidal activity against Staphylococcus epidermidis ATCC 12228 measured after 18 hrs by CLSI broth dilution method; assay type: functional; settings: ATCC 12228, 18 h; outline: as §3
Staphylococcus aureus [22] = assay: Antibacterial activity against Staphylococcus aureus ATCC 6538P measured after 18 hrs by CLSI broth dilution method; assay type: functional; outline: as §1
Enterococcus faecalis [23] = assay: Bactericidal activity against Enterococcus faecalis ATCC 29212 measured after 18 hrs by CLSI broth dilution method; assay type: functional; settings: ATCC 29212, 18 h; outline: as §3
[24] = test system: Stenotrophomonas maltophilia; assay: Antibacterial activity against Stenotrophomonas maltophilia ATCC 13637 measured after 18 hrs by CLSI broth dilution method; assay type: functional; settings: ATCC 13637, 18 h; outline: as §1
Bacillus subtilis = assay: microbe, parasite or virus in culture; settings: ATCC 6633, 18 h, read-out: DIZ
Proteus mirabilis [25] = assay: Antibacterial activity against Proteus mirabilis ATCC 12453 assessed as diameter of zone inhibition measured after 18 hrs by CLSI disc diffusion method; assay type: functional; outline: as §2
[26] = test system: Stenotrophomonas maltophilia; assay: Antibacterial activity against Stenotrophomonas maltophilia ATCC 13637 assessed as diameter of zone inhibition measured after 18 hrs by CLSI disc diffusion method; assay type: functional; outline: as §2
Escherichia coli [27] = assay: Antibacterial activity against Escherichia coli ATCC 25922 measured after 18 hrs by CLSI broth dilution method; assay type: functional; settings: ATCC 25922, 18 h; outline: as §1
Klebsiella pneumoniae [28] = assay: Antibacterial activity against Klebsiella pneumoniae ATCC 13883 measured after 18 hrs by CLSI broth dilution method; assay type: functional; settings: ATCC 13883, 18 h; outline: as §1
Staphylococcus aureus [29] = assay: Bactericidal activity against Staphylococcus aureus ATCC 6538P measured after 18 hrs by CLSI broth dilution method; assay type: functional; outline: as §3
[30] = test system: Bordetella bronchiseptica; assay: Antibacterial activity against Bordetella bronchiseptica ATCC 4617 assessed as diameter of zone inhibition measured after 18 hrs by CLSI disc diffusion method; assay type: functional; outline: as §2
Acinetobacter baumannii [31] = assay: Antibacterial activity against Acinetobacter baumannii ATCC 19606 measured after 18 hrs by CLSI broth dilution method; assay type: functional; settings: ATCC 19606, 18 h; outline: as §1
Staphylococcus aureus [32] = assay: microbe, parasite or virus in culture; settings: ATCC 6538P, 18 h, read-out: DIZ
Escherichia coli [33] = assay: Antibacterial activity against Escherichia coli ATCC 25922 assessed as diameter of zone inhibition measured after 18 hrs by CLSI disc diffusion method; assay type: functional; outline: as §2

MIC (Serratia marcescens): 128 µg/mL (≈ 537 µM)
MIC [1]: 64 µg/mL (≈ 269 µM)
MIC (Enterococcus faecalis [4]): 8 µg/mL (≈ 33.6 µM)
MIC (Proteus mirabilis [5]): 128 µg/mL (≈ 537 µM)
MIC (Pseudomonas aeruginosa [7]): > 128 µg/mL
MIC (Enterococcus faecium [10]): 8 µg/mL (≈ 33.6 µM)
MIC (Enterobacter cloacae [13]): 32 µg/mL (≈ 134 µM)
MIC [16]: 4 µg/mL (≈ 16.8 µM)
MIC (Burkholderia cepacia [19]): 32 µg/mL (≈ 134 µM)
MIC (Staphylococcus aureus [22]): 8 µg/mL (≈ 33.6 µM)
MIC [24]: 128 µg/mL (≈ 537 µM)
MIC (Escherichia coli [27]): 8 µg/mL (≈ 33.6 µM)
MIC (Klebsiella pneumoniae [28]): 32 µg/mL (≈ 134 µM)
MIC (Acinetobacter baumannii [31]): 64 µg/mL (≈ 269 µM)
Compound: O=C1CN(/N=C/c2ccc([N+](=O)[O-])o2)C(=O)N1 [NITROFURANTOIN]
diameter of the inhibition zone (DIZ) (Acinetobacter baumannii [2]): 9 mm
diameter of the inhibition zone (DIZ) (Burkholderia cepacia [3]): 12 mm
diameter of the inhibition zone (DIZ) (Enterobacter cloacae [6]): 17 mm
MBC (Klebsiella pneumoniae [8]): 32 µg/mL (≈ 134 µM)
MBC (Enterobacter cloacae [9]): 32 µg/mL (≈ 134 µM)
MBC [11]: 128 µg/mL (≈ 537 µM)
MBC (Enterococcus faecium [12]): > 128 µg/mL
MBC (Acinetobacter baumannii [14]): 128 µg/mL (≈ 537 µM)
MBC (Escherichia coli [15]): 8 µg/mL (≈ 33.6 µM)
zone of inhibition at 300 µg/disc [17]: 31 mm
diameter of the inhibition zone (DIZ) (Pseudomonas aeruginosa [18]): inactive
MBC (Burkholderia cepacia [20]): 32 µg/mL (≈ 134 µM)
MBC [21]: 8 µg/mL (≈ 33.6 µM)
MBC (Enterococcus faecalis [23]): 128 µg/mL (≈ 537 µM)
zone of inhibition at 300 µg/disc (Bacillus subtilis): 30 mm
diameter of the inhibition zone (DIZ) (Proteus mirabilis [25]): 9 mm
diameter of the inhibition zone (DIZ) [26]: inactive
MBC (Staphylococcus aureus [29]): 16 µg/mL (≈ 67.2 µM)
diameter of the inhibition zone (DIZ) [30]: inactive
zone of inhibition at 300 µg/disc (Staphylococcus aureus [32]): 24 mm
diameter of the inhibition zone (DIZ) (Escherichia coli [33]): 24 mm
